Results: PubChem BioAssay
Active and inactive are the calls of the source. Cut-off read from the data, not from the text of the source, unless noted: active = inhibition above about 30%; inactive = the rest.

Legend:
[1] = HUVEC growth inhibition – cell-based, human, primary screen (AID 575;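 active = viability at or below 30% in both replicate assays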;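 note: 100% = median of untreated cell wells with 0.1% DMSO on each plate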); conditions: HUVEC proliferation, CellTiter-Glo luminescence, 72 h; at 10 µM; stronger effect = lower value
How it was run: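 Assay system: Primary human umbilical vein endothelial cells | Quantity: 1250 cells per well | Medium: Supplemented EBM, 2% fetal bovine serum | Detection: CellTiter-Glo luminescence measuring cellular ATP | Read-out: % viability vs DMSO wells | Plate: Collagen-coated 384-well format | Times: 72 h exposure, 37 °C, 5% CO2, 30 min RT equilibration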

[2] = growth inhibitors of H69AR lung tumor, primary screen, human, duplicate replicates (AID 580;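 active = viability at or under a set limit in both replicates, limit being median viability minus 3 SD, cut at about 48% in these data, passing the limit was not always enough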;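 note: 100% = mean luminescence of untreated wells and 0% = no signal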); conditions: H69AR lung tumor cells viability, ATP luminescence, 72 h; at 10 µM; stronger effect = lower value
[3] = reversal of MRP1-mediated doxorubicin resistance, pilot screen, H69AR cells, doxorubicin co-treatment (AID 601;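 active = viability loss from added drug above about 55%, and viability with drug at most 40%, in both replicates, limit read from the data, passing the limit was not always enough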); conditions: CellTiter-Glo, 72 h, at 10 µM; for differential viability (reversal): stronger effect = higher value
[4] = 384-well plate pilot, post-Golgi transport modulator project, inhibition of yeast transport mutant growth (AID 636; in the data active = inhibition above about 31%); conditions: absorbance 615 nm, about 18 h, stronger effect = higher value
[5] = growth suppression of yeast trafficking mutant, preliminary HTS, modulators of trafficking downstream of Golgi apparatus project, 1536-format plate, OD 615 nm (AID 637); conditions: yeast transport mutant growth, absorbance 615 nm, 18 h; stronger effect = higher value
[6] = H69AR cells + 2 uM doxorubicin, measured here: viability with 2 uM doxorubicin, stronger effect = lower value
[7] = H69AR cells, compound alone cytotoxicity

Row | Compound | viability [1] | viability [2] | differential viability (reversal) ([3]; H69AR cells + 2 uM doxorubicin) | viability [3, 6] [%] | viability [3, 7] [%] | inhibition [4] | inhibition [5]
1 | COc1ccccc1C(=O)NCCNC(=O)c1ccco1 | 112% (inactive) | 91.6% (inactive) | -4.88% (inactive) | 96.5 | 91.6 | -4.53% (inactive) | 0.48% (inactive)
2 | C=CCn1c(Br)nc2c1c(=O)[nH]c(=O)n2C | 97.7% (inactive) | 85.1% (inactive) | 6.37% (inactive) | 78.7 | 85.1 | -6.93% (inactive) | 3.33% (inactive)
3 | O=C(NC1CCCCC1)C1CCCN1C(=O)NCc1ccccc1 (configuration not stated) | 101% (inactive) | 102% (inactive) | -1.87% (inactive) | 104 | 102 | -4.93% (inactive) | -3.17% (inactive)
4 | CCCn1c(=N)n(CCOc2ccc(OC)cc2)c2ccccc21 | 91.4% (inactive) | 69.8% (inactive) | 1.35% (inactive) | 68.5 | 69.8 | -6.05% (inactive) | 3.49% (inactive)
5 | O=C1C2C3C=CC(C3)C2C(=O)N1CNc1ccc(O)cc1 (configuration not stated) | 93.7% (inactive) | 90.7% (inactive) | -11.8% (inactive) | 102 | 90.7 | 0.13% (inactive) | -4.6% (inactive)
6 | CCOC(=O)C1C(=O)OC(C)(C)C1C(C)C(=O)c1ccc(OC)cc1 (configuration not stated) | 112% (inactive) | 96% (inactive) | 3.24% (inactive) | 92.7 | 96 | -0.39% (inactive) | 18.6% (inactive)
7 | COc1cccc(N2CCN(c3ncnc4c3[nH]c3ccc(F)cc34)CC2C)c1 (configuration not stated) | 2.17% (active) | 3.55% (active) | -1.01% (inactive) | 4.56 | 3.55 | 71% (active) | 29.6% (inactive)
8 | CCCC(CCC)n1[nH]c(=O)c2c(C)cc(C)nc21 | 108% (inactive) | 104% (inactive) | 1.53% (inactive) | 103 | 104 | 0.26% (inactive) | -3.17% (inactive)
9 | CC1CCN(C(=O)c2cc(-c3ccc(Cl)c(Cl)c3)on2)CC1 | 77.1% (inactive) | 90.7% (inactive) | 10.5% (inactive) | 80.2 | 90.7 | -2.11% (inactive) | 0.95% (inactive)
10 | CCOC(=O)c1cc2c(=O)n3cccc(C)c3nc2n(CCOC)c1=NC(=O)c1ccncc1 | 104% (inactive) | 82.6% (inactive) | -10.1% (inactive) | 92.6 | 82.6 | -4.13% (inactive) | 3.33% (inactive)
11 | O=c1cc(CSc2nnc(COc3ccc(Cl)cc3)o2)c2ccccc2[nH]1 | 86.8% (inactive) | 90.2% (inactive) | -2.67% (inactive) | 92.9 | 90.2 | -2.11% (inactive) | -6.67% (inactive)
12 | CC1(C)C2CCC1(CS(=O)(=O)NCc1ccc(C(=O)O)cc1)C(=O)C2 (configuration not stated) | 103% (inactive) | 108% (inactive) | 23.7% (inactive) | 84.2 | 108 | -0.39% (inactive) | 3.33% (inactive)
13 | COc1ccc(C(=O)Nc2ccccc2C(=O)NCCN2CCOCC2)cc1 | 107% (inactive) | 95.8% (inactive) | 2.99% (inactive) | 92.8 | 95.8 | 0% (inactive) | -4.13% (inactive)
14 | CCCC1CCC(C(=O)Nn2c(C)nc3ccccc3c2=O)CC1 (configuration not stated) | 104% (inactive) | 98.2% (inactive) | 14.9% (inactive) | 83.3 | 98.2 | -3.16% (inactive) | 0.95% (inactive)
15 | Cc1ccc(SCCC(=O)N(C)C)cc1 | 105% (inactive) | 103% (inactive) | 18.3% (inactive) | 84.6 | 103 | -2.89% (inactive) | 0% (inactive)
16 | Cn1cccc1C(=O)NC(=O)CSc1nnc(C2CC2)n1-c1ccccc1 | 102% (inactive) | 85.7% (inactive) | -7.28% (inactive) | 93 | 85.7 | -1.17% (inactive) | -0.63% (inactive)
17 | O=C(Nc1ccccc1C(=O)N1CCOCC1)c1ccncc1 | 96.4% (inactive) | 101% (inactive) | 7.54% (inactive) | 93.6 | 101 | -1.43% (inactive) | -2.22% (inactive)
18 | N=c1ncn(CC(O)CN2CCOCC2)c2nc(N3CCOCC3)[nH]c12 (configuration not stated) | 92.6% (inactive) | 98.6% (inactive) | 12.4% (inactive) | 86.2 | 98.6 | 0.4% (inactive) | -1.9% (inactive)
19 | C=C(C)Cn1c(CCNC(=O)CC)nc2ccccc21 | 100% (inactive) | 104% (inactive) | 12.7% (inactive) | 91.4 | 104 | -3.95% (inactive) | -0.63% (inactive)
20 | COc1ccc(N(CC(=O)Nc2ccc(F)c(Cl)c2)S(=O)(=O)c2c(C)noc2C)cc1 | 93.8% (inactive) | 81.5% (inactive) | -7.84% (inactive) | 89.3 | 81.5 | -1.07% (inactive) | -6.83% (inactive)
21 | Cc1cc(C)c2c(N)c(C(=O)c3ccccc3)oc2n1 | 80.2% (inactive) | 90.4% (inactive) | -1.71% (inactive) | 92.1 | 90.4 | -7.6% (inactive) | 2.22% (inactive)

Row | Compound | viability [1] | viability [2] | differential viability (reversal) ([3]; H69AR cells + 2 uM doxorubicin) | viability [3, 6] [%] | viability [3, 7] [%] | inhibition [4] | inhibition [5]
22 | Cn1c(-c2ccc(F)cc2)cnc1NCc1ccccc1 | 108% (inactive) | 66.2% (inactive) | -15.4% (inactive) | 81.6 | 66.2 | -3.03% (inactive) | 4.6% (inactive)
23 | CCCc1ccc(C(C)NC(=O)c2cnccn2)cc1 (configuration not stated) | 87.3% (inactive) | 100% (inactive) | 16.6% (inactive) | 83.5 | 100 | -5.26% (inactive) | 2.06% (inactive)
24 | CCC(C)c1ccc(NC(=O)C2CC2)cc1 (configuration not stated) | 88.6% (inactive) | 90.3% (inactive) | 9.41% (inactive) | 80.9 | 90.3 | -1.82% (inactive) | 2.06% (inactive)
25 | Cc1cccnc1NC(=O)CCCN1C(=O)c2ccccc2C1=O | 114% (inactive) | 94.7% (inactive) | 4.67% (inactive) | 90 | 94.7 | -6.13% (inactive) | 3.97% (inactive)
26 | Cc1noc(C)c1C(=O)Nc1sc(C)c(C)c1C#N | 105% (inactive) | 95.5% (inactive) | 20.3% (inactive) | 75.2 | 95.5 | -1.97% (inactive) | 2.86% (inactive)
27 | COc1cccc(C(=O)Nc2ccc(NC(=O)C(C)(C)C)cn2)c1 | 96% (inactive) | 76.2% (inactive) | 2.62% (inactive) | 73.5 | 76.2 | 2.34% (inactive) | -0.48% (inactive)
28 | Cc1nn(Cc2ccccc2)c(C)c1NC(=O)CCC(=O)O | 110% (inactive) | 89.4% (inactive) | -8.23% (inactive) | 97.7 | 89.4 | 3.42% (inactive) | -1.75% (inactive)
29 | O=c1ccn(Cc2ccccc2Cl)cc1 | 99.9% (inactive) | 88.2% (inactive) | 9.77% (inactive) | 78.4 | 88.2 | -4.47% (inactive) | -3.33% (inactive)
30 | O=C(NCc1n[nH]c(=S)n1-c1ccc(F)cc1)c1ccco1 | 102% (inactive) | 96.2% (inactive) | 6.98% (inactive) | 89.2 | 96.2 | -0.53% (inactive) | -1.11% (inactive)
31 | CC(C(N)=O)N1C(=O)C2C3C=CC(C3)C2C1=O (configuration not stated) | 85.1% (inactive) | 106% (inactive) | 10.4% (inactive) | 95.2 | 106 | -1.6% (inactive) | -2.22% (inactive)
32 | CCOC(=O)CSC1=C(C#N)C(c2ccc(C)cc2)C(C(=O)OC)C(=O)N1 (configuration not stated) | 81.7% (inactive) | 91.1% (inactive) | 1.55% (inactive) | 89.6 | 91.1 | -1.2% (inactive) | -5.56% (inactive)
33 | Cc1ccc(Nc2cc(C)nc3nnnn23)cc1 | 78.5% (inactive) | 93.4% (inactive) | 8.3% (inactive) | 85.1 | 93.4 | -5.06% (inactive) | -2.06% (inactive)
34 | Cc1nnc(SCC(=O)N2CCC(C(N)=O)CC2)s1 | 93.5% (inactive) | 91.2% (inactive) | -8.62% (inactive) | 99.8 | 91.2 | -1.2% (inactive) | -5.24% (inactive)
35 | COC(=O)c1cc(Br)ccc1-c1ccc(/C=N/n2nnnc2N)o1 | 58.1% (inactive) | 80.6% (inactive) | 14% (inactive) | 66.7 | 80.6 | -2.47% (inactive) | 6.51% (inactive)
36 | O=C(CN1C(=O)CC(c2ccccc2)=Nc2ccccc21)NCc1ccco1 | 99.2% (inactive) | 92.3% (inactive) | 12.9% (inactive) | 79.4 | 92.3 | -1.82% (inactive) | 13.5% (inactive)
37 | CC1(C)CC(=O)c2c(O)cc(O)cc2O1 | 107% (inactive) | 99.7% (inactive) | 15.4% (inactive) | 84.3 | 99.7 | -8.42% (inactive) | -1.43% (inactive)
38 | COc1ccc(CN(C(=O)CSc2nnc(-c3ccccc3F)o2)c2ccc(F)cc2)cc1 | 101% (inactive) | 101% (inactive) | 2.2% (inactive) | 98.8 | 101 | -5.2% (inactive) | 2.7% (inactive)
39 | CCOC(=O)c1ccc(NC(=O)Nc2ccn(C)n2)cc1 | 101% (inactive) | 91.2% (inactive) | 4.49% (inactive) | 86.7 | 91.2 | -6.27% (inactive) | 1.75% (inactive)
40 | C=CCn1c(=O)[nH]c2cc(C(=O)N3CCN(c4ccc(C(C)=O)cc4)CC3)ccc2c1=O | 68.5% (inactive) | 92.4% (inactive) | 13.4% (inactive) | 79 | 92.4 | -1.97% (inactive) | -5.71% (inactive)
41 | Cn1c(=O)[nH]c(=O)c2c1nc(N1CCNCC1)n2Cc1cccc2ccccc12 | 85.5% (inactive) | 88.8% (inactive) | 2.38% (inactive) | 86.4 | 88.8 | -1.56% (inactive) | 4.76% (inactive)
